For one series, the system named is HL-60(TB). Nature of the series: Growth inhibition of human HL-60(TB) cells. In kind it is functional. A digest of the protocol:
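Tested in the NCI 60 human tumour cell line panel. Compounds were first screened at a single concentration of 10 µM, and hits were then run in a five-dose assay. Growth was read as the change in optical density, expressed as a percentage of control. GI50 is the concentration that halves cellular growth, taken from the NCI database.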

Another series deals with K562. Nature of the series: Growth inhibition of human K562 cells. In kind it is functional. A digest of the protocol:
(§1)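 NCI 60-cell-line tumour panel. Compounds were first screened at a single concentration of 10 µM, then tested in 5-dose assays. Growth was read as the change in optical density, expressed as a percentage of control. GI50 is the concentration (µM) that halves cellular growth, and the values were taken from the NCI database.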

A further series deals with SW-620. Nature of the series: Growth inhibition of human SW620 cells. In kind it is functional. The gist of the method: as §1
A short description of series [1]: Half life in human plasma. In kind it is ADME, cell-free.
Series [2] in a line: Growth inhibition of human RPMI8226 cells. The following applies: RPMI-8226. Type of series: functional. The gist of the method:
as §1

Series [3] can be described thus: Growth inhibition of human RXF393 cells. Type of series: functional. Conditions: RXF 393. A digest of the protocol: as §1
A further series concerns MDA-MB-468. Description: Growth inhibition of human MDA-MB-468 cells. In kind it is functional. A digest of the protocol:
as §1

A further series concerns Malme-3M. Description: Growth inhibition of human MALME-3M cells. In kind it is functional. The gist of the method: as §1
A further series relates to SNB-75. Description: Growth inhibition of human SNB75 cells. In kind it is functional. The gist of the method:
as §1

A further series deals with T47D. Description: Growth inhibition of human T47D cells. In kind it is functional. The gist of the method:
as §1

The nature of series [4]: Growth inhibition of human OVCAR3 cells. Type of series: functional. Conditions: OVCAR-3. The gist of the method:
as §1

The test system of a further series is TK-10. Nature of the series: Growth inhibition of human TK10 cells. Type of series: functional. A digest of the protocol: as §1
Series [5] in a line: Growth inhibition of human HOP92 cells. Type of series: functional. Conditions: HOP-92. The gist of the method: as §1
Series [6] is described as follows: Growth inhibition of human BT549 cells. In kind it is functional. Conditions: BT-549. The gist of the method:
as §1

Series [7] is described as follows: Growth inhibition of human MOLT4 cells. The following applies: MOLT-4. Type of series: functional. The gist of the method: as §1
A further series relates to SR. Description: Growth inhibition of human SR cells. Type of series: functional. The gist of the method: as §1
Another series has as its system NCI-H522. Description: Growth inhibition of human NCI-H522 cells. Type of series: functional. A digest of the protocol: as §1
Series [8] in a line: Growth inhibition of human HCT116 cells. Type of series: functional. Conditions: HCT-116. The gist of the method:
as §1

Series [9] is described as follows: Growth inhibition of human LOXIMVI cells. Type of series: functional. The following applies: LOX IMVI. A digest of the protocol:
as §1

The next series deals with M14. Description: Growth inhibition of human M14 cells. In kind it is functional. The gist of the method:
as §1

Series [10] can be described thus: Growth inhibition of human SF539 cells. The following applies: SF-539. Type of series: functional. The gist of the method: as §1
A further series has as its system MCF7. Description: Growth inhibition of human MCF7 cells. In kind it is functional. The gist of the method: as §1
A further series concerns CCRF-CEM. Nature of the series: Growth inhibition of human CCRF-CEM cells. In kind it is functional. The gist of the method: as §1
The subject of another series is ACHN. Description: Growth inhibition of human ACHN cells. Type of series: functional. The gist of the method: as §1
The test system of another series is DU-145. Description: Growth inhibition of human DU145 cells. Type of series: functional. A digest of the protocol:
as §1

Another series has as its system CAKI-1. Description: Growth inhibition of human CAKI-1 cells. Type of series: functional. A digest of the protocol:
as §1

Series [11] can be described thus: Growth inhibition of human COLO205 cells. Type of series: functional. Conditions: COLO 205. The gist of the method: as §1
The next series deals with MDA-MB-435. Nature of the series: Growth inhibition of human MDA-MB-435 cells. Type of series: functional. The gist of the method: as §1
Another series deals with IGROV-1. Description: Growth inhibition of human IGROV1 cells. Type of series: functional. A digest of the protocol:
as §1

With `C=C1C(=O)O[C@H]2[C@H]1CC/C(COC(=O)N1CCC(F)(F)CC1)=C\CC[C@@]1(C)O[C@@H]21`, the 50% growth inhibitory concentration (GI50) was 2.04 µM in the series on HL-60(TB); 3.45 µM with K562; 1.46 µM in the series on SW-620; 1.98 µM in series [2]; 1.2 µM in [3]; 0.57 µM in the series with MDA-MB-468. Also, the GI50 in the series with Malme-3M stood at 1.9 µM; in the series with SNB-75, 6.13 µM; in the series with T47D it was 3.07 µM; in series [4] it was 1.69 µM; in the series on TK-10 it was 2.6 µM; in series [5] it was 1.45 µM. The GI50 was 2.69 µM in series [6]; 2.05 µM in [7]; 1.38 µM in the series on SR; 1.25 µM in the series on NCI-H522; 1.41 µM in series [8]; 2.23 µM in series [9]. The GI50 in the series with M14 was found to be 2.84 µM; in series [10], 1.98 µM; in the series with MCF7, 1.62 µM; in the series on CCRF-CEM it was 0.68 µM; in the series on ACHN, 1.79 µM; in the series on DU-145 it was 2.44 µM. Also, the GI50 with CAKI-1 turned out to be 2.03 µM; in series [11], 2.06 µM; in the series on MDA-MB-435 it was 0.46 µM; in the series with IGROV-1, 2.31 µM. Further, the half-life in series [1] is 8 h.

`C=C1C(=O)O[C@H]2[C@H]1CC/C(COC(=O)NCCN1CCCC1)=C\CC[C@@]1(C)O[C@@H]21`: the GI50 turned out to be 4.15 µM in the series with HL-60(TB); 3.26 µM in the series on K562; 3.46 µM in the series on SW-620; 8.71 µM in series [2]; 4.08 µM in [3]; 2.3 µM in the series with MDA-MB-468. Further, the GI50 with Malme-3M came to 4.18 µM; in the series on SNB-75, 18 µM; in the series on T47D it was 4.86 µM; in series [4], 8.41 µM; in the series with TK-10, 3.11 µM; in [5], 2.25 µM. Also, the GI50 is 4.75 µM in [6]; 3.48 µM in [7]; 10.2 µM in the series on SR; 1.78 µM with NCI-H522; 3.18 µM in [8]; 7.88 µM in [9]. Besides, the concentration for 50% growth inhibition (GI50) in the series on M14 was 9.65 µM; in [10], 15 µM; with MCF7, 3.91 µM; in the series with CCRF-CEM, 2.49 µM; in the series with ACHN, 3.8 µM; in the series with DU-145, 7.42 µM. Besides, the GI50 in the series with CAKI-1 is 6.86 µM; in series [11], 4.78 µM; with MDA-MB-435, 6.56 µM; in the series on IGROV-1 it was 4.09 µM. In addition, the half-life in series [1] was determined as 1.67 h.

`C=C1C(=O)O[C@H]2[C@H]1CC/C(COC(=O)NCCc1ccccn1)=C\CC[C@@]1(C)O[C@@H]21`: the GI50 was 3.13 µM in the series with SW-620; 8.2 µM in [2]; 2.22 µM in [3]; 3.22 µM in the series with MDA-MB-468; 7.52 µM in the series on Malme-3M; 3.78 µM in the series on SNB-75. Besides, the GI50 in the series with T47D is 6.19 µM; in the series with TK-10, 3.78 µM; in [5], 2.25 µM; in [6] it was 2.6 µM; in [7], 5.54 µM; in the series with SR, 4.1 µM. Also, the GI50 with NCI-H522 amounted to 1.64 µM; in series [8], 1.89 µM; in series [9], 4.96 µM; in the series with M14, 5.58 µM; in series [10] it was 5.77 µM; in the series with MCF7 it was 2.85 µM. The GI50 in the series on CCRF-CEM was 2.65 µM; in the series on ACHN, 2.75 µM; with DU-145, 4.59 µM; in the series on CAKI-1, 2.88 µM; in series [11] it was 3.54 µM; in the series with MDA-MB-435, 6.01 µM. The same compound registered a concentration for 50% growth inhibition (GI50) in the series on IGROV-1 of 14.4 µM. In [1], this compound yielded a half-life of 1.67 h.

As to `C=C1C(=O)O[C@H]2[C@H]1CC/C(COC(=O)NCCN1CCOCC1)=C\CC[C@@]1(C)O[C@@H]21`, the 50% growth inhibitory concentration (GI50) in the series on HL-60(TB) worked out at 3.59 µM; with K562, 3.37 µM; in the series with SW-620, 3.48 µM; in series [2] it was 5.72 µM; in series [3], 3 µM; with MDA-MB-468, 3.26 µM. For the same compound, the concentration for 50% growth inhibition (GI50) worked out at 6.12 µM in the series with Malme-3M; 19.5 µM in the series with SNB-75; 6.32 µM in the series on T47D; 6.2 µM in [4]; 3.93 µM in the series with TK-10; 2.3 µM in series [5]. Besides, the GI50 was 4.99 µM in [6]; 5 µM in series [7]; 3.65 µM with SR; 2.13 µM in the series with NCI-H522; 2.87 µM in [8]; 4.84 µM in series [9]. The GI50 was 7.97 µM with M14; 14.4 µM in series [10]; 3.54 µM in the series on MCF7; 3.03 µM with CCRF-CEM; 3.74 µM in the series on ACHN; 3.74 µM with DU-145. In addition, the GI50 with CAKI-1 came to 4.31 µM; in series [11], 8.89 µM; in the series with MDA-MB-435, 5.89 µM; with IGROV-1, 3.49 µM. The same compound displayed a half-life in series [1] of 1.67 h.

Take `C=C1C(=O)O[C@H]2[C@H]1CC/C(COC(=O)Nc1n[nH]c(SC)n1)=C\CC[C@@]1(C)O[C@@H]21`: the 50% growth inhibitory concentration (GI50) in the series on SW-620 came to 1.12 µM; in series [2] it was 2.57 µM; in series [3], 0.9 µM; in the series with MDA-MB-468, 1.29 µM; in the series with Malme-3M, 2.32 µM; in the series on SNB-75, 1.71 µM. Moreover, the concentration for 50% growth inhibition (GI50) with T47D stood at 2.23 µM; in the series with TK-10 it was 2.51 µM; in series [5], 0.65 µM; in [6], 1.47 µM; in [7], 2.32 µM; with SR, 2.36 µM. Moreover, the 50% growth inhibitory concentration (GI50) with NCI-H522 is 1.26 µM; in series [8], 1.13 µM; in [9], 1.95 µM; in the series on M14, 1.59 µM; in [10], 1.76 µM; in the series on MCF7, 1.33 µM. Besides, the GI50 worked out at 0.62 µM with CCRF-CEM; 1.75 µM in the series on ACHN; 3.49 µM in the series on DU-145; 1.99 µM with CAKI-1; 1.79 µM in [11]; 2.24 µM in the series on MDA-MB-435. The 50% growth inhibitory concentration (GI50) with IGROV-1 was 3.66 µM. In series [1], this compound returned a half-life of 1.67 h.

As to `C=C1C(=O)O[C@@H]2C3O[C@]3(C)CC/C=C(\C)CC[C@@H]12` (stereo not given in full), the GI50 (in [8]; with CAKI-1) was 10 µM in each case.

Take `C/C1=C\CC[C@@]2(C)O[C@@H]2[C@H]2OC(=O)C(CN(C)C)[C@@H]2CC1` (stereo not given in full) [DIMETHYLAMINOPARTHENOLIDE]: the GI50 with HL-60(TB) is 1.58 µM; in the series with K562, 2.51 µM; with SW-620 it was 3.98 µM; in series [2], 2.51 µM; in series [3] it was 15.8 µM; with T47D, 39.8 µM. Besides, the GI50 in [4] came out at 12.5 µM; in the series with TK-10 it was 3.16 µM; in series [5], 10 µM; in series [6], 5.01 µM; in series [7] it was 3.16 µM; in the series with NCI-H522, 2.51 µM. The GI50 was determined as 5.01 µM in series [8]; 10 µM in series [9]; 15.8 µM with M14; 2.51 µM in series [10]; 5.01 µM with MCF7; 1.99 µM in the series with CCRF-CEM. The concentration for 50% growth inhibition (GI50) was 15.8 µM with ACHN; 5.01 µM in the series on DU-145; 12.5 µM in the series with CAKI-1; 31.6 µM in series [11]; 7.94 µM with MDA-MB-435; 19.9 µM in the series on IGROV-1.

(Values after ChEMBL document CHEMBL3352514, “Anti-cancer activity of carbamate derivatives of melampomagnolide B” (Bioorg Med Chem Lett, 2014).)
